The source made the active and inactive calls. The rule behind the calls is not given here.
What was measured:
[1] = system: MCF-10A; assay: Cytotoxicity against human MCF-10A cells assessed as reduction in cell growth at 1 uM incubated for 48 hrs by BrdU cell proliferation assay; assay type: toxicity, cell-based
Procedure, shortened: (§1)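 48 h exposure to 1 μM, with DMSO vehicle (≤0.01%) and doxorubicin (1 μM) controls, then BrdU added for 2 h at 37 °C before fixation, DNA denaturation and colorimetric immunoassay of BrdU incorporation. Plating was 8 × 10^3 cells/well for MCF-10A and 5 × 10^3 cells/well for MDA-MB-231. Technical replicates were n = 6 for MDA-MB-231 and n = 5 for MCF-7 and MCF-10A; one-way ANOVA with Tukey's test.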

[2] = system: MCF7; assay: Cytotoxicity against human MCF7 cells assessed as reduction in cell growth at 1 uM incubated for 48 hrs by BrdU cell proliferation assay; assay type: functional, cell-based; procedure, shortened: as §1
[3] = system: MDA-MB-231; assay: Cytotoxicity against human MDA-MB-231 cells assessed as reduction in cell growth at 1 uM incubated for 48 hrs by BrdU cell proliferation assay; assay type: functional, cell-based; procedure, shortened: as §1
[4] = organism: Homo sapiens; assay: Selectivity index, ratio of IC50 for inhibition of CYP2D6 in human liver microsomes to IC50 for inhibition of CYP19A1 in human JEG-3 cells; assay type: cell-based
Procedure, shortened: (§2)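 The CYP isoform IC50 was measured in human liver microsomes with an isoform-specific probe substrate. […] Tritiated water was charcoal-cleared and counted, then normalised to BCA protein, in triplicate. The index is the ratio of the isoform IC50 to the CYP19A1 IC50.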

[5] = organism: Homo sapiens; assay: Selectivity index, ratio of IC50 for inhibition of CYP1A2 in human liver microsomes to IC50 for inhibition of CYP19A1 in human JEG-3 cells; assay type: cell-based; procedure, shortened: as §2

| SMILES | Activity [1] | Activity [2] | Activity [3] | Ratio IC50 [4] | Ratio IC50 [5] |
| --- | --- | --- | --- | --- | --- |
| CCC#CCOc1ccc2cc(C(O)(c3ccc(Cl)cc3)c3cccnc3)oc2c1 (centres undefined) | Not Active | inactive | inactive |  |  |
| CC#CCOc1ccc2cc(C(O)(c3ccc(Cl)cc3)c3cccnc3)oc2c1 (centres undefined) | Non-Toxic | inactive | inactive |  |  |
| COc1ccc2cc(C(O)(c3ccc(Cl)cc3)c3cccnc3)oc2c1 (centres undefined) | Non-Toxic | inactive | inactive |  |  |
| COc1ccc2cc(C(O)(c3ccc(Br)cc3)c3cccnc3)oc2c1 (centres undefined) | Non-Toxic | inactive | inactive |  |  |
| CC#CCOc1ccc2cc(C(O)(c3ccc(Br)cc3)c3cccnc3)oc2c1 (centres undefined) | Non-Toxic | inactive | inactive | 30100 | 30100 |
| CCC#CCOc1ccc2cc(C(O)(c3ccc(Br)cc3)c3cccnc3)oc2c1 (centres undefined) | Not Active | inactive | inactive |  |  |
| COc1ccc2cc(C(O)(c3cccnc3)c3ccc(Cl)cc3Cl)oc2c1 (centres undefined) | Non-Toxic | inactive | inactive |  |  |
| COc1cccc2c1C(=O)c1c(O)c3c(c(O)c1C2=O)C[C@@](O)(C(=O)CO)C[C@@H]3O[C@H]1C[C@H](N)[C@H](O)[C@H](C)O1 [DOXORUBICIN] | Not Active | inactive | inactive |  |  |
| COc1ccc2cc(C(O)(c3ccc(F)cc3)c3cccnc3)oc2c1 (centres undefined) | Non-Toxic | inactive | inactive |  |  |

Source: ChEMBL document CHEMBL5230170, “Pyridine based dual binding site aromatase (CYP19A1) inhibitors” (RSC Med Chem, 2023)
